Results taken from ChEMBL document CHEMBL1142489, “Tetrahydrolipstatin analogues as modulators of endocannabinoid 2-arachidonoylglycerol metabolism” (J Med Chem, 2008).

Key:
[1] = Inhibition of MAGL-mediated [14C]2-arachidonoyl glycerol hydrolysis to [3H]arachidonic acid in african green monkey COS cell cytosolic fraction by scintillation counting; assay type: cell-based, Chlorocebus aethiops; conditions: in the assay text read “[3H]2-arachidonoyl glycerol” for “[14C]2-arachidonoyl glycerol”
How it was run: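 The 10000g cytosolic fraction of COS-7 cells, taken as the MAGL source, was incubated with 2-[3H]arachidonoylglycerol (1.0 mCi/mmol, 25 µM) in 50 mM Tris-HCl, pH 7.0, for 20 min at 37 °C. Products were separated by TLC. [3H]arachidonic acid was quantified by scintillation counting as the measure of activity.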

[2] = Selectivity ratio of IC50 for african green monkey MAGL over Ki for human recombinant CB1 receptor
Cannabinoid receptor 2 = Cannabinoid receptor 2 (Homo sapiens, UniProt P34972); experiment: Displacement of [3H]CP-55940 from human recombinant CB2 receptor expressed in HEK293 cells by scintillation counting; assay type: cell-based
[3] = Selectivity ratio of IC50 for african green monkey MAGL over IC50 for human recombinant DAGLalpha
Cannabinoid receptor 1 = Cannabinoid receptor 1 (Homo sapiens, UniProt P21554); experiment: Displacement of [3H]CP-55940 from human recombinant CB1 receptor expressed in HEK293 cells by scintillation counting; assay type: cell-based
[4] = Enhancement of ionomycin-induced stimulation of 2-AG biosynthesis in mouse N18TG2 cells at 1.5 uM; assay type: functional
How it was run: (§1)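 Confluent mouse N18TG2 neuroblastoma cells attached to dishes were incubated for 20 min at 37 °C in medium containing 3 µM ionomycin, with vehicle or test compound. The reaction was stopped with ice-cold methanol and lipids were extracted three times with CHCl₃. Lyophilized lipids were assayed for 2-AG by isotope-dilution LC-MS. Values are % change in 2-AG levels versus vehicle (means ± SEM, N = 3).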

[5] = target: T1, Fatty-acid amide hydrolase 1 (Rattus norvegicus, UniProt P97612); experiment: Inhibition of FAAH-mediated [14C]anandamide hydrolysis in rat brain membrane; assay type: cell membranes
T1 sequence (P97612 whole entry): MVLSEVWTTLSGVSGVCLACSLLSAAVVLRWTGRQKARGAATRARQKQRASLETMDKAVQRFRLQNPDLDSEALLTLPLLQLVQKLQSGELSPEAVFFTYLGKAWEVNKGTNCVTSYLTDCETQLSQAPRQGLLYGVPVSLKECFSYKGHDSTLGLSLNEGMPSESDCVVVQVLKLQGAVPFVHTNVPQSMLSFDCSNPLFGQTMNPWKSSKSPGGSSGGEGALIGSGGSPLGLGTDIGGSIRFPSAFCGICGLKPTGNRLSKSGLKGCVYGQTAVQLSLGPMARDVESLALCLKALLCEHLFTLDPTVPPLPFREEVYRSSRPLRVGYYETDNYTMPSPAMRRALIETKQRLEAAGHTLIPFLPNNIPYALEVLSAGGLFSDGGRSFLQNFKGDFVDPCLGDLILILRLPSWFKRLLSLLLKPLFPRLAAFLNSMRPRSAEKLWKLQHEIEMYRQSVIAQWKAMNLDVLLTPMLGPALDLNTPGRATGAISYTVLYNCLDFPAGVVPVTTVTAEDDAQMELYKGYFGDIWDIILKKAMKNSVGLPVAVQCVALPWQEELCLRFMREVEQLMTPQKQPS
How it was run: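 The mixture was extracted with 2 volumes of CHCl3/CH3OH 1/1. [14C]ethanolamine in the aqueous phase was measured by scintillation counting.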

[6] = Selectivity ratio of IC50 for african green monkey MAGL over IC50 for rat brain membrane FAAH
[7] = Selectivity ratio of IC50 for african green monkey MAGL over Ki for human recombinant CB2 receptor
[8] = target: T2, Diacylglycerol lipase-alpha (Homo sapiens, UniProt Q9Y4D2); experiment: Inhibition of human recombinant DAGL-alpha-mediated sn-1-[14C]oleoyl-2-arachidonoyl-glycerol hydrolysis to 2-AG overexpressed in african green monkey COS7 cell membrane by scintillation counting; assay type: cell membranes, COS-7
T2 sequence (Q9Y4D2 whole entry): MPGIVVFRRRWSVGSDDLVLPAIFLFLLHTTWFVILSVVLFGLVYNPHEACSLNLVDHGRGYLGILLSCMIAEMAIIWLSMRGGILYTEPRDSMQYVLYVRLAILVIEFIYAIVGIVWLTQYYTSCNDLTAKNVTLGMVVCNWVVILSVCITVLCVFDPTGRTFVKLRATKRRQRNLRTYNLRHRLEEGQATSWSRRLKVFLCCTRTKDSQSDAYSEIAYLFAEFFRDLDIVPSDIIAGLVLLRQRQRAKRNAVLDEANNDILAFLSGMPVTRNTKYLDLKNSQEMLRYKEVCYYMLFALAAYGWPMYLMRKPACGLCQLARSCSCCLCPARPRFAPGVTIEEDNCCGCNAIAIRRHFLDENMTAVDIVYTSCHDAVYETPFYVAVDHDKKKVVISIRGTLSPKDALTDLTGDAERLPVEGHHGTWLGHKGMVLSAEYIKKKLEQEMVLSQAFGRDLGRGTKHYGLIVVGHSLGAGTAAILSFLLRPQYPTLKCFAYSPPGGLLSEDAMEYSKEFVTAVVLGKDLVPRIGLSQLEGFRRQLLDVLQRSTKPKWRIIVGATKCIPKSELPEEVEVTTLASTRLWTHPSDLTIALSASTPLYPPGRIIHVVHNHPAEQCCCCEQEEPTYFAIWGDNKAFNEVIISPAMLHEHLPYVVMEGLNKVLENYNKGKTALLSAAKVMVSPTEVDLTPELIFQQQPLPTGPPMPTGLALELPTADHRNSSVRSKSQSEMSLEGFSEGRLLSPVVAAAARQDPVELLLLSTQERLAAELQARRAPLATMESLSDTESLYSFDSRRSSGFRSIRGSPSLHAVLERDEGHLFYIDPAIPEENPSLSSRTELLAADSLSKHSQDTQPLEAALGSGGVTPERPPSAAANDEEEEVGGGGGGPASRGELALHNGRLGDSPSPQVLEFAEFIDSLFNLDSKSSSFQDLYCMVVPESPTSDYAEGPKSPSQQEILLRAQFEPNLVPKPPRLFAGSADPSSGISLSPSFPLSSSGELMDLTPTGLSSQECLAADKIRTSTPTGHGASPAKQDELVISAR

[9] = Selectivity ratio of IC50 for human recombinant DAGLalpha over IC50 for african green monkey MAGL
Homo sapiens [10] = organism: Homo sapiens; experiment: Selectivity ratio of IC50 for human recombinant DAGLalpha over Ki for human recombinant CB2 receptor
Homo sapiens [11] = organism: Homo sapiens; experiment: Selectivity ratio of IC50 for human recombinant DAGLalpha over Ki for human recombinant CB1 receptor
[12] = Selectivity ratio of IC50 for human recombinant DAGLalpha over IC50 for rat brain membrane FAAH
[13] = Inhibition of ionomycin-induced stimulation of 2-AG biosynthesis in mouse N18TG2 cells at 0.3 uM; assay type: functional; how it was run: as §1
[14] = Inhibition of ionomycin-induced stimulation of 2-AG biosynthesis in mouse N18TG2 cells at 1 uM; assay type: functional; how it was run: as §1

Chain of Cannabinoid receptor 1 (P21554 whole entry): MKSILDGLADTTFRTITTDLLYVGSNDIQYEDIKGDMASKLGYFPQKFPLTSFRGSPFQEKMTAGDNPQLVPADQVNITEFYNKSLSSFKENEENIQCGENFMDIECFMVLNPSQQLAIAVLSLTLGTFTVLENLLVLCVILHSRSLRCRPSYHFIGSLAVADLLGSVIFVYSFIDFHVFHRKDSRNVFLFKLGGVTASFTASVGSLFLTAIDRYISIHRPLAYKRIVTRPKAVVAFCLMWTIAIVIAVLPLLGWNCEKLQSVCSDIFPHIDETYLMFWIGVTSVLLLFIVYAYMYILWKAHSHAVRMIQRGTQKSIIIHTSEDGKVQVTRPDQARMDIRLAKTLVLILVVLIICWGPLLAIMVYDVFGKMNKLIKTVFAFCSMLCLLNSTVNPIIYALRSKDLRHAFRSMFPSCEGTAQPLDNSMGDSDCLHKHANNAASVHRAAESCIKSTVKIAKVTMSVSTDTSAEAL
Chain of Cannabinoid receptor 2 (P34972 whole entry): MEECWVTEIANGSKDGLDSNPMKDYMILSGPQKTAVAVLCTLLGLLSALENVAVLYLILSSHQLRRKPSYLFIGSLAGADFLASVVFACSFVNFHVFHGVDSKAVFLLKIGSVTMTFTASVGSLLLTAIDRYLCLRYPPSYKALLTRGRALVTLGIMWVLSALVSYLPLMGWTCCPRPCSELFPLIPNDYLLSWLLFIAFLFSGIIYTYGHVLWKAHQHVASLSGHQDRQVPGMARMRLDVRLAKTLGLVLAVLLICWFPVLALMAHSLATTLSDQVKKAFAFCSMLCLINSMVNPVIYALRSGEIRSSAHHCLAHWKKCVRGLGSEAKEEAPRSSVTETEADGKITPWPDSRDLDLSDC

| IC50 [1] [µM] | Ki (Cannabinoid receptor 2) [µM] | Ki (Cannabinoid receptor 1) [µM] | IC50 [5] [µM] | IC50 [8] [µM] | SMILES | further results |
| --- | --- | --- | --- | --- | --- | --- |
| > 10 | – | – | > 50 | 25 | CCCCCCCCCCC[C@@H](C[C@@H]1OC(=O)[C@H]1CCCCCC)OC(=O)[C@H](Cc1ccccc1)NC=O | – |
| > 10 | > 10 | 8.4 | > 50 | 0.46 | CCCCCCCCCCC[C@@H](C[C@@H]1OC(=O)[C@H]1CCCCCC)OC(=O)[C@@H](NC(C)=O)C(C)C | Ratio IC50 [9]: 15; Ratio (Homo sapiens [10]): 15; Ratio (Homo sapiens [11]): 15; Ratio IC50 [12]: 15 |
| > 10 | – | – | > 50 | > 25 | CCCCCCCCCCC[C@@H](C[C@@H]1OC(=O)[C@H]1CCCCCC)OC(=O)[C@@H](CC(C)C)NC(=O)OCc1ccccc1 | – |
| 0.4 | 6.4 | 1.9 | > 50 | 0.6 | CCCCCCCCCCC[C@@H](C[C@@H]1OC(=O)[C@H]1CCCCCC)OC(=O)CCNC=O | – |
| 1.7 | > 10 | 2.3 | > 50 | 0.8 | CCCCCCCCCCC[C@@H](C[C@@H]1OC(=O)[C@H]1CCCCCC)OC(=O)CNC(C)=O | – |
| > 10 | – | – | > 50 | 25 | CCCCCCCCCCC[C@@H](C[C@@H]1OC(=O)[C@H]1CCCCCC)OC(=O)[C@@H](N)Cc1ccccc1 | – |
| > 10 | – | – | > 50 | > 25 | CCCCCCCCCCC[C@@H](C[C@@H]1OC(=O)[C@H]1CCCCCC)OC(=O)[C@H](Cc1ccccc1)NC(=O)OCc1ccccc1 | – |
| > 10 | – | – | 10.4 | > 25 | CCCCCCCCCCC[C@@H](C[C@@H]1OC(=O)[C@H]1CCCCCC)OC(=O)CCC(C)C | – |
| > 10 | 7.4 | 1.7 | 3.4 | 1.1 | CCCCCCCCCCC[C@@H](C[C@@H]1OC(=O)[C@H]1CCCCCC)OC(=O)[C@@H]1CCCN1C=O | – |
| > 10 | – | – | > 50 | > 25 | CCCCCCCCCCC[C@@H](C[C@@H]1OC(=O)[C@H]1CCCCCC)OC(=O)[C@H](CC(C)C)NC(=O)OC(C)(C)C | – |
| > 10 | > 10 | 5.7 | > 50 | 0.035 | CCCCCCCCCCC[C@@H](C[C@@H]1OC(=O)[C@H]1CCCCCC)OC(=O)[C@@H](NC=O)C(C)C | Ratio IC50 [9]: 23; Ratio (Homo sapiens [10]): 23; Ratio (Homo sapiens [11]): 23; Ratio IC50 [12]: 23 |
| > 10 | – | – | > 50 | > 25 | CCCCCCCCCCC[C@@H](C[C@@H]1OC(=O)[C@H]1CCCCCC)OC(=O)CNC(=O)OCc1ccccc1 | – |
| 3.5 | > 10 | 2.6 | > 50 | 0.1 | CCCCCCCCCCC[C@@H](C[C@@H]1OC(=O)[C@H]1CCCCCC)OC(=O)[C@@H]1CCC(=O)N1 | Ratio IC50 [9]: 15; Ratio (Homo sapiens [10]): 15; Ratio (Homo sapiens [11]): 15; Ratio IC50 [12]: 15 |
| 1 | > 10 | 3.1 | > 50 | 0.043 | CCCCCCCCCCC[C@@H](C[C@@H]1OC(=O)[C@H]1CCCCCC)OC(=O)[C@H](C)NC=O | Ratio IC50 [9]: 23; Ratio (Homo sapiens [10]): 23; Ratio (Homo sapiens [11]): 23; Ratio IC50 [12]: 23 |
| > 10 | > 10 | 8.6 | 6.6 | 0.43 | CCCCCCCCCCC[C@@H](C[C@@H]1OC(=O)[C@H]1CCCCCC)OC(=O)[C@@H](NC(C)=O)[C@@H](C)CC | Ratio IC50 [9]: 15; Ratio (Homo sapiens [10]): 15; Ratio (Homo sapiens [11]): 15; Ratio IC50 [12]: 15 |
| > 10 | – | – | > 50 | 25 | CCCCCCCCCCC[C@H](O)C[C@@H]1OC(=O)[C@H]1CCCCCC | – |
| > 10 | – | – | > 50 | > 25 | CCCCCCCCCCC[C@@H](C[C@@H]1OC(=O)[C@H]1CCCCCC)OC(=O)[C@@H](N)CC(C)C | – |
| > 10 | – | – | – | – | CCCCCCCCCCC[C@@H](C[C@@H]1OC(=O)[C@H]1CCCCCC)OC(=O)[C@@H](CC(C)C)NC=O | – |
| > 10 | – | – | > 50 | > 25 | CCCCCCCCCCC[C@@H](C[C@@H]1OC(=O)[C@H]1CCCCCC)OC(=O)[C@H](CC(C)C)NC(=O)OCc1ccccc1 | – |

| SMILES | IC50 [1] [µM] | Ki (Cannabinoid receptor 2) [µM] | Ki (Cannabinoid receptor 1) [µM] | IC50 [5] [µM] | IC50 [8] [µM] | further results |
| --- | --- | --- | --- | --- | --- | --- |
| CCCCCCCCCCC[C@@H](C[C@@H]1OC(=O)[C@H]1CCCCCC)OC(=O)CNC=O | 0.41 | > 10 | > 10 | 3 | 2.8 | Ratio [2]: 7; Ratio IC50 [3]: 7; Activity [4]: 55%; Ratio IC50 [6]: 7; Ratio [7]: 7 |
| CCCCCCCCCCC[C@@H](C[C@@H]1OC(=O)[C@H]1CCCCCC)OC(=O)[C@@H](NC=O)[C@@H](C)CC | > 10 | > 10 | 6 | > 50 | 0.016 | inhibition at 0.3 µM [13]: 57.3%; Ratio IC50 [9]: 23; Ratio (Homo sapiens [10]): 23; Ratio (Homo sapiens [11]): 23; Ratio IC50 [12]: 23 |
| CCCCCCCCCCC[C@@H](C[C@@H]1OC(=O)[C@H]1CCCCCC)OC(=O)[C@H](CC(C)C)NC=O [ORLISTAT] | > 10 | > 10 | 2.5 | – | – | inhibition at 1 µM [14]: 79.8% |
